We go through 1 compound from ChEMBL document CHEMBL1124093, “Peptide derivatives of primaquine as potential antimalarial agents” (J Med Chem, 1988).

SMILES strings stand for the structures.

The subject of data set [1] is Plasmodium cynomolgi. Description: Antimalarial activity against Plasmodium cynomolgi in Rhesus monkeys (Macaca mulatta) at 1 mg/kg; cured 1 of 2.
Data set [2] concerns Mus musculus. Description: Antimalarial activity against Plasmodium berghei in mice (Mus musculus) at 320 mg/kg measured as number of toxic deaths occurring on days 2-5 after infection. The following applies: in vivo. More on the design: dose 320 mg/kg. It is filed as ADME, organism-based. In outline: (§1)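 Mice infected with blood-induced P. berghei, five animals per group, run by the Osdene et al. method. Doses are expressed as mg primaquine diphosphate/kg. The read-out is the number of deaths attributed to toxicity occurring on days 2-5 after infection.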

The subject of data set [3] is Mus musculus. The data set is described as follows: Antimalarial activity against Plasmodium berghei in rodent at 80 mg/Kg measured as mean survival time over control (Delta MST). It is filed as functional.
Data set [4] deals with Mus musculus. Description: Antimalarial activity against Plasmodium berghei in mice (Mus musculus) at 160 mg/kg measured as number of toxic deaths occurring on days 2-5 after infection. It is filed as ADME, organism-based. More on the design: dose 160 mg/kg. The following applies: in vivo. In outline: as §1
In data set [5] the test system is Plasmodium cynomolgi. The data set is described as follows: Antimalarial activity against Plasmodium cynomolgi in Rhesus monkeys (Macaca mulatta) at 0.316 mg/kg; cured 0 of 2. In kind it is functional.
The subject of data set [6] is Mus musculus. Description: Antimalarial activity against Plasmodium berghei in mice (Mus musculus) at 640 mg/kg measured as number of toxic deaths occurring on days 2-5 after infection. In kind it is ADME, organism-based. More on the design: dose 640 mg/kg. The following applies: in vivo. A digest of the protocol: as §1

Take `COc1cc(NC(C)CCCN)c2ncccc2c1` (stereo unspecified) [PRIMAQUINE]: the Cures with Plasmodium cynomolgi [1] was 1; in the data set on Plasmodium cynomolgi [5], 0. The Toxic deaths was found to be 5 in the data set on Mus musculus [2], 2 with Mus musculus [4] and 5 in the data set with Mus musculus [6]. In addition, in the data set on Mus musculus [3], the “Delta MST” value is on record as 9.
